Laboratory results taken from ChEMBL document CHEMBL4339243, “Molecular Networking Reveals the Chemical Diversity of Selaginellin Derivatives, Natural Phosphodiesterase-4 Inhibitors from Selaginella tamariscina” (J Nat Prod, 2019).

target: T1, 3',5'-cyclic-AMP phosphodiesterase 4D (Homo sapiens, UniProt Q08499); experiment: Inhibition of human PDE4D2 catalytic domain (86 to 413 residues) expressed in Escherichia coli strain BL21 using [3H]cAMP as substrate after 15 mins by liquid scintillation counter analysis
T1 sequence (Q08499 whole entry, the tested form may be a part): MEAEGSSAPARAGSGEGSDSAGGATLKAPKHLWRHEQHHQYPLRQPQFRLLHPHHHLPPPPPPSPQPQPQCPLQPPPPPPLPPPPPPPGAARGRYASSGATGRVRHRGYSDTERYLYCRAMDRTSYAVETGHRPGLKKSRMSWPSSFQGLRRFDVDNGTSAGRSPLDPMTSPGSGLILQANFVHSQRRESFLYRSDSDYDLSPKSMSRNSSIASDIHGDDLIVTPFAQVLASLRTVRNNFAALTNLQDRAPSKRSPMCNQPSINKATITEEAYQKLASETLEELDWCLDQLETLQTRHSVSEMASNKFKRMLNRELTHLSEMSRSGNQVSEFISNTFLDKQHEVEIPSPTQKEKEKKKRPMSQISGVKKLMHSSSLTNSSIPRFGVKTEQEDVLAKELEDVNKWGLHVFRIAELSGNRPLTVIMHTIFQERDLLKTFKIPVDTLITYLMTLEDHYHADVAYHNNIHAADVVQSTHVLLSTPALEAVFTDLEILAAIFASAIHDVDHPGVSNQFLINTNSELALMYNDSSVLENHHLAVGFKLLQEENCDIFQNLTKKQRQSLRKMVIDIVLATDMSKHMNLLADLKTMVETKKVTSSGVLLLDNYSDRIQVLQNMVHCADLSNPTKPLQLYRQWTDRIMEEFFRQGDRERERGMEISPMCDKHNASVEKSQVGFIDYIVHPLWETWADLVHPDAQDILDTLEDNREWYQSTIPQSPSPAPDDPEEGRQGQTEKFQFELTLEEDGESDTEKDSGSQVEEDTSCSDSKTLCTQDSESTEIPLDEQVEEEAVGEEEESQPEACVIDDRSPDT

IC50 [µM]	Structure (SMILES)
1	O=C1C=CC(=C(c2ccc(O)cc2)c2c(-c3ccc(O)cc3)ccc(CO)c2C#Cc2ccc(O)cc2)C=C1
0.2	OCc1ccc2c(c1C#Cc1ccc(O)cc1)C(c1ccc(O)cc1)(c1ccc(O)cc1)c1cc(O)ccc1-2
0.09	COc1ccc(C2(c3ccc(OC)cc3)c3cc(O)ccc3-c3cccc(C#Cc4ccc(O)cc4)c32)cc1
0.01	COc1ccc(C2(c3ccc(OC)cc3)c3cc(O)ccc3-c3ccc(C=O)c(C#Cc4ccc(O)cc4)c32)cc1
1.2	Oc1ccc(C#Cc2ccc(O)c3c2C(c2ccc(O)cc2)(c2ccc(O)cc2)c2cc(O)ccc2-3)cc1

target: T1, 3',5'-cyclic-AMP phosphodiesterase 4D; experiment: Inhibition of PDE4D2 (unknown origin) by preincubated for 30 mins before substrate addition and measured after 60 mins by IMAP TR-FRET phosphodiesterase evaluation assay
Procedure, shortened: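 Purchased PDE4D2 at 5.0 pg/μL in IMAP buffer (10 mM Tris pH 7.2, 10 mM MgCl2, 0.05% NaN3, 1 mM DTT, 0.1% phosphate-free BSA). Compound or vehicle preincubated 30 min at RT, then FAM-cAMP added (200 nM final), 60 min at RT. Stopped with IMAP Tb binding reagent, 60 min at RT, fluorescence read. IC50 by four-parameter nonlinear fit, three independent replicates.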

IC50 [µM]	Structure (SMILES)
2.8	COCc1ccc2c(c1C#Cc1ccc(O)cc1)C(c1ccc(OC)cc1)(c1ccc(OC)cc1)c1cc(O)ccc1-2
32.1	COc1ccc([C@@]2(c3ccc(O)cc3)c3cc(O)ccc3-c3ccc(CO)c(C#Cc4ccc(O)cc4)c32)cc1
5.4	COc1ccc(C2(c3ccc(OC)cc3)c3cc(O)ccc3-c3ccc(CO)c(C#Cc4ccc(O)cc4)c32)cc1
> 30	COc1ccc(-c2c3ccc(OC)cc3c3c4c(ccc(-c5ccc(O)cc5)c24)[C@@H](c2ccc(O)cc2)OC3=O)cc1
23.2	COCc1ccc2c(c1C#Cc1ccc(O)cc1)C(c1ccc(O)cc1)(c1ccc(O)cc1)c1cc(O)ccc1-2
19.5	COc1ccc([C@@]2(c3ccc(O)cc3)c3cc(O)ccc3-c3ccc(C)c(C#Cc4ccc(O)cc4)c32)cc1
33.8	COCc1ccc2c(c1C#Cc1ccc(O)cc1)[C@](c1ccc(O)cc1)(c1ccc(OC)cc1)c1cc(O)ccc1-2
13.7	COc1ccc(-c2c3ccc(OC)cc3c3c4c(ccc(-c5ccc(O)cc5)c24)C(=O)O[C@H]3c2ccc(O)cc2)cc1
24.6	COc1ccc(C2(c3ccc(OC)cc3)c3cc(O)ccc3-c3ccc(C)c(C#Cc4ccc(O)cc4)c32)cc1
29.5	COCc1cc(O)c2c(c1C#Cc1ccc(O)cc1)C(c1ccc(O)cc1)(c1ccc(O)cc1)c1cc(O)ccc1-2
